# Where “and” joins values, the source holds several entries; their conditions need not be identical. Equal values may be shown once.
# How the values were obtained:
# Assay type in all cases: toxicity, cell-based
# U2OS = assay: Multiplex assay against U2OS; settings: human, 10 µM, compound concentration 10 uM, number of replicates 2
# Outline: (§1)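 Cells stained live at seeding with Hoechst33342, BioTracker Green Microtubule Cytoskeleton Dye, MitoTracker Red and Annexin V Alexa Fluor 680 were imaged on a CQ1 microscope at 37°C and 5% CO2 after compound addition. Their classification by CellPathfinder machine-learning gating ran from Hoechst high-intensity objects versus normal cells, to healthy, pyknosed or fragmented nuclei among normal cells, to mitotic or apoptotic among pyknosed cells. Tubulin, mitochondrial-mass and membrane-permeability phenotypes are per cents of healthy-nucleus cells.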
# Fibroblast = assay: Multiplex assay against human fibroblast; settings: 10 µM, compound concentration 10 uM, number of replicates 2; outline: as §1
# HEK-293T = assay: Multiplex assay against HEK293T; settings: human, 10 µM, compound concentration 10 uM, number of replicates 2; outline: as §1
smiles,measurement,setting,value
CNC(=O)c1nn(C)c2c1C(C)(C)Cc1cnc(Nc3ccc(N4CCN(C)CC4)cc3)nc1-2 [MILCICLIB],Population Apoptotic (%),U2OS; 12 h,66% and 80% and 69% and 62%
same,Population Healthy Nuclei (%),U2OS; 12 h,67% [middle of 4 runs]
same,Population Hoechst High Intensity Objects (%),U2OS; 12 h,0%
same,Population Mitochondria Different-Phenotype (%),U2OS; 12 h,50% and 57% and 45% and 40%
same,Population Mitotic Cells (%),U2OS; 12 h,33% and 19% and 30% and 37%
same,Population Normal (%),U2OS; 12 h,100% and 99%
same,Population Pyknosed Nuclei (%),U2OS; 12 h,39% [middle of 4 runs]
same,Population Tubulin-Different-Phenotype (%),U2OS; 12 h,85% and 92% and 76% and 74%
same,Population Apoptotic (%),U2OS; 24 h,85% and 89% and 80%
same,Population Healthy Nuclei (%),U2OS; 24 h,50% [middle of 4 runs]
same,Population Hoechst High Intensity Objects (%),U2OS; 24 h,0%
same,Population Mitochondria Different-Phenotype (%),U2OS; 24 h,78% and 64% and 65% and 59%
same,Population Mitotic Cells (%),U2OS; 24 h,14% and 10% and 19%
same,Population Normal (%),U2OS; 24 h,100% and 99%
same,Population Pyknosed Nuclei (%),U2OS; 24 h,57% and 43% and 45% and 36%
same,Population Tubulin-Different-Phenotype (%),U2OS; 24 h,78% and 92% and 77% and 69%
same,Population Apoptotic (%),U2OS; 48 h,93% and 84% and 92% and 89%
same,Population Healthy Nuclei (%),U2OS; 48 h,26% [middle of 4 runs]
same,Population Hoechst High Intensity Objects (%),U2OS; 48 h,0% and 1%
same,Population Membrane Permeable-Phenotype (%),U2OS; 48 h,28% and 36% and 26%
same,Population Mitochondria Different-Phenotype (%),U2OS; 48 h,100% and 54% and 69%
same,Population Mitotic Cells (%),U2OS; 48 h,6% and 15% and 7% and 10%
same,Population Normal (%),U2OS; 48 h,100% and 98%
same,Population Pyknosed Nuclei (%),U2OS; 48 h,76% and 42% and 68% and 57%
same,Population Tubulin-Different-Phenotype (%),U2OS; 48 h,71% and 81% and 77%
same,Population Apoptotic (%),Fibroblast; 12 h,44% and 41% and 38% and 43%
same,Population Fragmented Nuclei (%),Fibroblast; 12 h,8% and 14% and 10% and 12%
same,Population Healthy Nuclei (%),Fibroblast; 12 h,78% and 69% and 75% and 76%
same,Population Hoechst High Intensity Objects (%),Fibroblast; 12 h,0%
same,Population Membrane Permeable-Phenotype (%),Fibroblast; 12 h,10% and 5% and 9% and 11%
same,Population Mitochondria Different-Phenotype (%),Fibroblast; 12 h,6% and 10% and 4%
same,Population Mitotic Cells (%),Fibroblast; 12 h,56% and 58% and 61%
same,Population Normal (%),Fibroblast; 12 h,99% and 100%
same,Population Pyknosed Nuclei (%),Fibroblast; 12 h,12% and 16% and 13% and 10%
same,Population Tubulin-Different-Phenotype (%),Fibroblast; 12 h,77% and 75% and 67% and 55%
same,Total Cell Count,Fibroblast; 12 h,202 and 150 and 248 and 210
same,Population Apoptotic (%),Fibroblast; 24 h,50% and 39% and 52%
same,Population Fragmented Nuclei (%),Fibroblast; 24 h,18% and 13% and 19%
same,Population Healthy Nuclei (%),Fibroblast; 24 h,71% and 74% and 70% and 73%
same,Population Hoechst High Intensity Objects (%),Fibroblast; 24 h,0%
same,Population Membrane Permeable-Phenotype (%),Fibroblast; 24 h,6% and 0% and 4% and 3%
same,Population Mitochondria Different-Phenotype (%),Fibroblast; 24 h,7% and 9% and 11% and 6%
same,Population Mitotic Cells (%),Fibroblast; 24 h,50% and 60% and 47%
same,Population Normal (%),Fibroblast; 24 h,99% and 100%
same,Population Pyknosed Nuclei (%),Fibroblast; 24 h,9% and 12% and 7%
same,Population Tubulin-Different-Phenotype (%),Fibroblast; 24 h,75% and 71% and 65% and 55%
same,Total Cell Count,Fibroblast; 24 h,250 and 149 and 287 and 240
same,Population Apoptotic (%),Fibroblast; 48 h,60% and 63% and 72% and 73%
same,Population Fragmented Nuclei (%),Fibroblast; 48 h,16% and 21% and 20% and 22%
same,Population Healthy Nuclei (%),Fibroblast; 48 h,71% and 58% and 67% and 63%
same,Population Hoechst High Intensity Objects (%),Fibroblast; 48 h,0%
same,Population Membrane Permeable-Phenotype (%),Fibroblast; 48 h,7% and 6% and 3% and 2%
same,Population Mitochondria Different-Phenotype (%),Fibroblast; 48 h,11% and 9% and 13% and 6%
same,Population Mitotic Cells (%),Fibroblast; 48 h,40% and 36% and 27% and 26%
same,Population Normal (%),Fibroblast; 48 h,100%
same,Population Pyknosed Nuclei (%),Fibroblast; 48 h,12% and 20% and 13%
same,Population Tubulin-Different-Phenotype (%),Fibroblast; 48 h,66% and 57% and 56% and 48%
same,Total Cell Count,Fibroblast; 48 h,241 and 162 and 294 and 249
same,Population Apoptotic (%),HEK-293T; 12 h,71% and 63% and 94% and 80%
same,Population Fragmented Nuclei (%),HEK-293T; 12 h,2% and 5% and 0%
same,Population Healthy Nuclei (%),HEK-293T; 12 h,86% and 83% and 89% and 90%
same,Population Hoechst High Intensity Objects (%),HEK-293T; 12 h,16% and 14% and 15% and 12%
same,Population Membrane Permeable-Phenotype (%),HEK-293T; 12 h,3% and 1% and 0% and 2%
same,Population Mitochondria Different-Phenotype (%),HEK-293T; 12 h,81% and 80% and 79% and 71%
same,Population Normal (%),HEK-293T; 12 h,83% and 85% and 84% and 87%
same,Population Pyknosed Nuclei (%),HEK-293T; 12 h,10% and 7% and 8%
same,Population Tubulin-Different-Phenotype (%),HEK-293T; 12 h,94% and 95% and 91%
same,Total Cell Count,HEK-293T; 12 h,247 and 254 and 304 and 272
same,Population Apoptotic (%),HEK-293T; 24 h,73% and 83% and 95% and 70%
same,Population Fragmented Nuclei (%),HEK-293T; 24 h,3% and 4% and 1%
same,Population Healthy Nuclei (%),HEK-293T; 24 h,91% and 89% and 88% and 93%
same,Population Hoechst High Intensity Objects (%),HEK-293T; 24 h,16% and 15% and 14%
same,Population Membrane Permeable-Phenotype (%),HEK-293T; 24 h,2% and 0% and 1%
same,Population Mitochondria Different-Phenotype (%),HEK-293T; 24 h,86% and 85% and 82% and 78%
same,Population Normal (%),HEK-293T; 24 h,83% and 84% and 85%
same,Population Pyknosed Nuclei (%),HEK-293T; 24 h,5% and 6%
same,Population Tubulin-Different-Phenotype (%),HEK-293T; 24 h,93% and 92% and 90%
same,Total Cell Count,HEK-293T; 24 h,355 and 365 and 395
same,Population Apoptotic (%),HEK-293T; 48 h,82% and 77% and 88% and 76%
same,Population Fragmented Nuclei (%),HEK-293T; 48 h,3% and 1%
same,Population Healthy Nuclei (%),HEK-293T; 48 h,90% and 88% and 93%
same,Population Hoechst High Intensity Objects (%),HEK-293T; 48 h,19% and 16% and 11% and 14%
same,Population Membrane Permeable-Phenotype (%),HEK-293T; 48 h,2% and 1% and 0%
same,Population Mitochondria Different-Phenotype (%),HEK-293T; 48 h,91% and 90% and 94% and 89%
same,Population Mitotic Cells (%),HEK-293T; 48 h,17% and 22% and 12% and 23%
same,Population Normal (%),HEK-293T; 48 h,80% and 83% and 88% and 85%
same,Population Pyknosed Nuclei (%),HEK-293T; 48 h,5% and 8% and 6% and 4%
same,Population Tubulin-Different-Phenotype (%),HEK-293T; 48 h,93% and 89% and 88%
same,Total Cell Count,HEK-293T; 48 h,395 and 386 and 413 and 401

# Reference: ChEMBL document CHEMBL5303300, “EUbOPEN Chemogenomics Library - Multiplex” (2023)
